ChEMBL document CHEMBL3414516, “Novel pyridyl substituted 4,5-dihydro-[1,2,4]triazolo[4,3-a]quinolines as potent and selective aldosterone synthase inhibitors with improved in vitro metabolic stability” (J Med Chem, 2015)

Experiments:
[1] = biological target: T1, Cytochrome P450 11B2, mitochondrial (Homo sapiens, UniProt P19099); assay: Inhibition of human CYP11B2 expressed in V79 MZh cells using [14C]-deoxycorticosterone substrate incubated for 6 hrs by HPTLC method; type: cell-based, V79MZh
T1 sequence (P19099 whole entry): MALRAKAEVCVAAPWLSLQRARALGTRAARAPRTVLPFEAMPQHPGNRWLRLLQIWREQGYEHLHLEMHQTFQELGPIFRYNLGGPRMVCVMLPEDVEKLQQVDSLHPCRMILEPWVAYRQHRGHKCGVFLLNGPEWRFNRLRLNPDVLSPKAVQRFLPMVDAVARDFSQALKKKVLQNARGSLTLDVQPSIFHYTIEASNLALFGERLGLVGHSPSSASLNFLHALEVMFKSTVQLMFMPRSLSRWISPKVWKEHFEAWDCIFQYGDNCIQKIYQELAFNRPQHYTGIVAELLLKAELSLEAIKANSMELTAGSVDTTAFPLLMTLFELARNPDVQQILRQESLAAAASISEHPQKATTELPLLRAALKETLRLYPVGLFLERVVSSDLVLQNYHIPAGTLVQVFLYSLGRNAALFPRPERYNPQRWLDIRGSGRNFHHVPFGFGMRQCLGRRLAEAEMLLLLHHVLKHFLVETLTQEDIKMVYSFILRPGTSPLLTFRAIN
Method in brief: (§1)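 V79 MZh cells expressing human CYP11B1 or CYP11B2 were incubated 6 h with [¹⁴C]-deoxycorticosterone and inhibitor at various concentrations. Steroids were extracted with ethyl acetate, separated by HPTLC and quantified by phosphoimager.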

[2] = biological target: T2, Cytochrome P450 11B1, mitochondrial (Homo sapiens, UniProt P15538); assay: Inhibition of human CYP11B1 expressed in V79 MZh cells using [14C]-deoxycorticosterone substrate incubated for 6 hrs by HPTLC method; type: cell-based, V79MZh; method in brief: as §1
T2 sequence (P15538 whole entry): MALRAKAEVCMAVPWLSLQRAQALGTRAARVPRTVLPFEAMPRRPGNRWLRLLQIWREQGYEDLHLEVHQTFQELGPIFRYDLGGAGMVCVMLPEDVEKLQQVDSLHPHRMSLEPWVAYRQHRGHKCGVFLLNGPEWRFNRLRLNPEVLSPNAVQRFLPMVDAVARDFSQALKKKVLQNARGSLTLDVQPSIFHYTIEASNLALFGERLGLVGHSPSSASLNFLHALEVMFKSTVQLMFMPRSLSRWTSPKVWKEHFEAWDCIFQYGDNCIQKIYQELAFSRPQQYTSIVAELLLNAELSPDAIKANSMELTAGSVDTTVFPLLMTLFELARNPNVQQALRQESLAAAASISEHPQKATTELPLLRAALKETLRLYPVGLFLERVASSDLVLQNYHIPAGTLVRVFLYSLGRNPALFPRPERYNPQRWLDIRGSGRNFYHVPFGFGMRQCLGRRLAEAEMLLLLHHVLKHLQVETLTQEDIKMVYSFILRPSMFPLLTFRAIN

Homo sapiens = species on record: Homo sapiens; assay: Selectivity index, ratio of IC50 for human CYP11B1 to IC50 human CYP11B2
Aromatase = biological target: T3, Aromatase (Homo sapiens, UniProt P11511); assay: Inhibition of CYP19 in human placental microsomes using [1beta-3H]androstenedione substrate; parameters: species or system Placenta
T3 sequence (P11511 whole entry): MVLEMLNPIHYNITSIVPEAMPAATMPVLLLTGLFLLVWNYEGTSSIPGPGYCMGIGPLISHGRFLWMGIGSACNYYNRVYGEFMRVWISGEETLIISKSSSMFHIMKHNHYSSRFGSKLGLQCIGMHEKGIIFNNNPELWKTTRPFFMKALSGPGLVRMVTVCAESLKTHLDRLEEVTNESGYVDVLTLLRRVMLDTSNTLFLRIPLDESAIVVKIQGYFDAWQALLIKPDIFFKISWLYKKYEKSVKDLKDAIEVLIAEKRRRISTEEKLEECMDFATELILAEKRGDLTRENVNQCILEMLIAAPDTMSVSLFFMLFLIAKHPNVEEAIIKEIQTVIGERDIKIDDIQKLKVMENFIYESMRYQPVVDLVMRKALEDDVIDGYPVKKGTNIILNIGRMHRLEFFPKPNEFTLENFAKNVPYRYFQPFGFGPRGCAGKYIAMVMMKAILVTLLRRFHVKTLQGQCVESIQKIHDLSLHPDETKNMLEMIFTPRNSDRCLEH

[3] = biological target: T4, Steroid 17-alpha-hydroxylase/17,20 lyase (Homo sapiens, UniProt P05093); assay: Inhibition of human CYP17 expressed in Escherichia coli coexpressing human CYP17 and NADPH-P450 reductase
T4 sequence (P05093 whole entry): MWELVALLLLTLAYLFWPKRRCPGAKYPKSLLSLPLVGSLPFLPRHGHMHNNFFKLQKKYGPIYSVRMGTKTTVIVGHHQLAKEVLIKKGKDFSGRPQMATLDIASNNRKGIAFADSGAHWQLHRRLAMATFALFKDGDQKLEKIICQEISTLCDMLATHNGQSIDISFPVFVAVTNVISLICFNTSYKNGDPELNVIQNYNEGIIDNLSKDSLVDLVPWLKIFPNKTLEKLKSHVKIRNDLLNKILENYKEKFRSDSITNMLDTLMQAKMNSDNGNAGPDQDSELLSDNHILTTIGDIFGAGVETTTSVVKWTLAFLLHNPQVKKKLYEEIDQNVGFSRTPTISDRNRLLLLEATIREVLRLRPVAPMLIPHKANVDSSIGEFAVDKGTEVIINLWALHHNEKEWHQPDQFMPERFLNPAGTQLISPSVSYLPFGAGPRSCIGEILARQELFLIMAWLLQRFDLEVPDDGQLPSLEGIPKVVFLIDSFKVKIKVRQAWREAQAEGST

[4] = Half life in human hepatic microsomes at 1 uM in presence of NADPH system by LC-MS/MS method; type: ADME, Microsome; conditions: liver microsomes
Method in brief: (§2)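 Pooled mixed-gender human liver microsomes at 0.5 mg/mL final protein in potassium phosphate–MgCl₂ buffer (100 mM, pH 7.4). Compound at 1 μM final with NADPH system, 37 °C. Samples at 2, 5, 15, 30 and 45 min, quenched with acetonitrile, vortexed, centrifuged, and supernatant analysed by LC–MS/MS.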

[5] = Intrinsic clearance in human hepatic microsomes at 1 uM in presence of NADPH system by LC-MS/MS method; type: ADME; conditions: liver microsomes, read-out: CLH; method in brief: as §2
[6] = Stability in human hepatic microsomes assessed as unchanged compound level at 1 uM after 120 mins in presence of NADPH system by LC-MS/MS method; type: ADME, Microsome; conditions: liver microsomes, read-out: Stability
Cytochrome P450 1A2 = biological target: T5, Cytochrome P450 1A2 (Homo sapiens, UniProt P05177); assay: Inhibition of human recombinant CYP1A2 using phenacetin substrate by LC-MS/MS method; type: ADME
T5 sequence (P05177 whole entry): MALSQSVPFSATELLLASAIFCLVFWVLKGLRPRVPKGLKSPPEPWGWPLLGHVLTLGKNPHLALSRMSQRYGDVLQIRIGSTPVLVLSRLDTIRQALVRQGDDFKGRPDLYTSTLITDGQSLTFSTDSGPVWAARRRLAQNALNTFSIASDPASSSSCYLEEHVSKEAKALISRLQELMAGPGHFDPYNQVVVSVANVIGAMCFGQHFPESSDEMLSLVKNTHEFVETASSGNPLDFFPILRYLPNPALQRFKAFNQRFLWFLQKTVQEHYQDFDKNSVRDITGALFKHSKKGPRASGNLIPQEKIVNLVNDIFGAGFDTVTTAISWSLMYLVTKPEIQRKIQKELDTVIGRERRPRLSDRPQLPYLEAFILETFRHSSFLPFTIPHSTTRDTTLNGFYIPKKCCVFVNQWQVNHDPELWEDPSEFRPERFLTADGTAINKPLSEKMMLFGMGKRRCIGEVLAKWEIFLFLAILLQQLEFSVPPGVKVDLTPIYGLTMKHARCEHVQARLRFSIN
Method in brief: (§3)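 Compounds tested in duplicate at six concentrations up to 50 μM. Acetonitrile quench at one time point, then LC–MS/MS of probe metabolites. Metabolites were normalized to vehicle controls and IC50 calculated.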

Cytochrome P450 2C9 = Cytochrome P450 2C9 (Homo sapiens, UniProt P11712); assay: Inhibition of human recombinant CYP2C9 using diclofenac substrate by LC-MS/MS method; type: ADME; method in brief: as §3
Chain of Cytochrome P450 2C9 (P11712 whole entry): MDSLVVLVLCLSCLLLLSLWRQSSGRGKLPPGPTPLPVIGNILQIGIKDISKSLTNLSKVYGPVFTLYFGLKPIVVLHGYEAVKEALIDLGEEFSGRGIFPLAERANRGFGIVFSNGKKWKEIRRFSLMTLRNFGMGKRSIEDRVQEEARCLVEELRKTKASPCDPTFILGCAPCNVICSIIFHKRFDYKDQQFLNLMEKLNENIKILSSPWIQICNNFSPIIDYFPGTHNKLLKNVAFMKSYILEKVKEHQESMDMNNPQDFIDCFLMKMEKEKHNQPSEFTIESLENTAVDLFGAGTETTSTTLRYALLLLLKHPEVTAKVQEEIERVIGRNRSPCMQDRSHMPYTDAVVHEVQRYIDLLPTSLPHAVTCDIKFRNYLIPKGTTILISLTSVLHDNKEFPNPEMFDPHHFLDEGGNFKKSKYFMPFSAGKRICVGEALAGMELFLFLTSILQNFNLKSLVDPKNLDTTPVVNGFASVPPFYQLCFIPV

Cytochrome P450 2C19 = Cytochrome P450 2C19 (Homo sapiens, UniProt P33261); assay: Inhibition of human recombinant CYP2C19 using smephenytoin substrate by LC-MS/MS method; type: ADME; method in brief: as §3
Chain of Cytochrome P450 2C19 (P33261 whole entry): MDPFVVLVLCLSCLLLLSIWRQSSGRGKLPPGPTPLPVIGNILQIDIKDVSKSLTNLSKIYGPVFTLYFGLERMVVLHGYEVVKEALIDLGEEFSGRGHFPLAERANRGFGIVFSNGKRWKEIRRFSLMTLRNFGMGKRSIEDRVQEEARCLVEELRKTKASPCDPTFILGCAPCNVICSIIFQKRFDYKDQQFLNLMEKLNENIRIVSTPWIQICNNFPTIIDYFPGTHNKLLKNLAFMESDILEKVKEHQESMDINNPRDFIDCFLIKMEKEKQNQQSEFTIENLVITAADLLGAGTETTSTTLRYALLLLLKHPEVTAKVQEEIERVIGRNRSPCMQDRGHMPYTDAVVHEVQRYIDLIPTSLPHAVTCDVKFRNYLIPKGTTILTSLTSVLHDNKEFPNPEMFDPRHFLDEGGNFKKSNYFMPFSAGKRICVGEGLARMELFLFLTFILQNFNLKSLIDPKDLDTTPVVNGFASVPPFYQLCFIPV

Cytochrome P450 2D6 = Cytochrome P450 2D6 (Homo sapiens, UniProt P10635); assay: Inhibition of human recombinant CYP2D6 using bufuralol substrate by LC-MS/MS method; type: ADME; method in brief: as §3
Chain of Cytochrome P450 2D6 (P10635 whole entry): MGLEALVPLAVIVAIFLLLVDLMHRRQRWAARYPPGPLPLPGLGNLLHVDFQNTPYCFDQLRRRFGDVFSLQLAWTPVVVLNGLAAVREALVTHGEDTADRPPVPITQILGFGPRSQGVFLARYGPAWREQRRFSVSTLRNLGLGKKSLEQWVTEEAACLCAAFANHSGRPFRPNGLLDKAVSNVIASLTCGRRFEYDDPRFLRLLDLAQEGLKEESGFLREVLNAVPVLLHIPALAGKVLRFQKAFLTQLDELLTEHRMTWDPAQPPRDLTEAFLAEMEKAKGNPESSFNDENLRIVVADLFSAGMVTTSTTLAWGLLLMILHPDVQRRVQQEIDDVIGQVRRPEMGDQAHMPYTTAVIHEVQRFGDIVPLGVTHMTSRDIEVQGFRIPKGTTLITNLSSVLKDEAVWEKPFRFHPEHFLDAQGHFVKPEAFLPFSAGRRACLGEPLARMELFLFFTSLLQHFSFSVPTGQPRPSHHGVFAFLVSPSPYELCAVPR

Cytochrome P450 3A4 = Cytochrome P450 3A4 (Homo sapiens, UniProt P08684); assay: Inhibition of human recombinant CYP3A4 using midazolam substrate by LC-MS/MS method; type: ADME; method in brief: as §3
Chain of Cytochrome P450 3A4 (P08684 whole entry): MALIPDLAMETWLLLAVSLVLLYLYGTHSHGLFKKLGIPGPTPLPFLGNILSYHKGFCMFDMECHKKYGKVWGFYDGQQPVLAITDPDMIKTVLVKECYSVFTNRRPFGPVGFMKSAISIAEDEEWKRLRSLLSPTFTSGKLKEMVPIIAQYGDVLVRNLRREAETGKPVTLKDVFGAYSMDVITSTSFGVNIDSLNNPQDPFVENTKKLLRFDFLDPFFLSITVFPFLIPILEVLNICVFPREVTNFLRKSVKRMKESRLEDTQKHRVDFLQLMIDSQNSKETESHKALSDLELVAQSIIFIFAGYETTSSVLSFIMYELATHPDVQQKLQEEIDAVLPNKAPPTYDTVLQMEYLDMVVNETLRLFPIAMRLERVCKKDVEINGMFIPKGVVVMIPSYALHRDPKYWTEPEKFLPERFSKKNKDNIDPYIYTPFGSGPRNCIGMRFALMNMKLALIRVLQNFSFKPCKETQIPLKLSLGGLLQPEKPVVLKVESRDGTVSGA

IC50 [1] [µM] | IC50 [2] [µM] | Ratio IC50 (Homo sapiens) | IC50 (Aromatase) [µM] | IC50 [3] [µM] | SMILES | also measured
0.0042 |  | 422 | > 10 | > 10 | Cc1ccncc1-c1cc(F)c2c(c1)CCc1nnc(C)n1-2 | half-life at 1 µM [4]: > 2 h; microsomal CLint at 1 µM [5]: 4 µL/min/mg; remaining at 2 h, 1 µM [6]: 80%; IC50 (Cytochrome P450 1A2): > 50 µM; IC50 (Cytochrome P450 2C9): > 50 µM; IC50 (Cytochrome P450 2C19): > 50 µM; IC50 (Cytochrome P450 2D6): > 50 µM; IC50 (Cytochrome P450 3A4): > 50 µM
 |  | 78 | > 10 | > 10 | CC(=O)c1cncc(-c2cc(F)c3c(c2)CCc2nnc(C)n2-3)c1 | 
 |  | 272 | > 10 | > 10 | Cc1nnc2n1-c1c(F)cc(-c3cccnc3)cc1CC2 | half-life at 1 µM [4]: > 2 h
 |  | 138 | > 10 | > 10 | Cc1nnc2n1-c1c(F)cc(-c3cncc(C(C)O)c3)cc1CC2 (configuration not stated) | 
 |  | 89 | > 10 | > 10 | COc1cncc(-c2cc(F)c3c(c2)CCc2nnc(C)n2-3)c1 | 
0.0195 | 4.52 | 232 | > 10 | > 10 | Cc1c(F)cncc1-c1cc(F)c2c(c1)CCc1nnc(C)n1-2 | 
1.18 | > 10 |  | > 10 | > 10 | Cc1nnc2n1-c1c(F)cc(-c3cncc(C#N)c3)cc1CC2 | 
 |  | 49 | > 10 | > 10 | Cc1nnc2n1-c1c(F)cc(-c3cncc4ccccc34)cc1CC2 | 
 |  | 60 | > 10 | > 10 | Cc1nnc2n1-c1c(F)cc(-c3cncc(-c4ccccc4)c3)cc1CC2 | 
0.0897 |  | 329 | > 10 | > 10 | Cc1nnc2n1-c1c(F)cc(-c3cncc(F)c3)cc1CC2 | half-life at 1 µM [4]: > 2 h; microsomal CLint at 1 µM [5]: 12 µL/min/mg; IC50 (Cytochrome P450 1A2): > 50 µM; IC50 (Cytochrome P450 2C9): > 50 µM; IC50 (Cytochrome P450 2C19): > 50 µM; IC50 (Cytochrome P450 2D6): > 50 µM; IC50 (Cytochrome P450 3A4): > 50 µM

Continued, molecule first:

SMILES | IC50 [1] [µM] | IC50 [2] [µM] | Ratio IC50 (Homo sapiens) | IC50 (Aromatase) [µM] | IC50 [3] [µM] | also measured
Cc1c(F)cncc1-c1cc(F)c2c(c1)CCc1nncn1-2 | 0.0425 | 5.7 | 134 | > 10 | > 10 | 
Fc1cc2c(cc1-c1cccnc1)CCc1nncn1-2 |  |  | 32 | > 10 | > 10 | 
O=C(c1ccccc1)c1nnc2n1-c1c(F)cc(-c3cccnc3)cc1CC2 | 0.708 | > 10 |  | > 10 | > 10 | 
Fc1cc2c(cc1-c1cccnc1)CCc1nnc(-c3ccccc3)n1-2 | > 10 | > 10 |  | > 10 | > 10 | 
CC(C)c1nnc2n1-c1cc(F)c(-c3cccnc3)cc1CC2 | > 10 | > 10 |  | > 10 | > 10 | 
CCc1nnc2n1-c1c(F)cc(-c3cccnc3)cc1CC2 | 0.542 | > 10 |  | > 10 | > 10 | 
Fc1cc2c(cc1-c1cccnc1)CCc1nnc(-c3ccncc3)n1-2 | > 10 | > 10 |  | > 10 | > 10 | 
CC(C)c1nnc2n1-c1c(F)cc(-c3cccnc3)cc1CC2 | > 10 | > 10 |  | > 10 | > 10 | 
Cc1nnc2n1-c1cc(F)c(-c3cccnc3)cc1CC2 |  |  | 96 | > 10 | > 10 | 
CCc1nnc2n1-c1cc(F)c(-c3cccnc3)cc1CC2 | 0.979 | > 10 |  | > 10 | > 10 | 
Fc1cncc(-c2cc(F)c3c(c2)CCc2nncn2-3)c1 | 0.335 | > 10 |  | > 10 | > 10 | 
Fc1cc(-c2cccnc2)cc2c1-n1c(nnc1-c1ccncc1)CC2 | > 10 | > 10 |  | > 10 | > 10 | 
Cc1nnc2n1-c1c(F)cc(-c3cncc(C(F)(F)F)c3)cc1CC2 |  |  | 63 | > 10 | > 10 | 
Fc1cc2c(cc1-c1cccnc1)CCc1nnc(Cc3ccccc3)n1-2 | 4.35 | > 10 |  | > 10 | > 10 | 
Fc1cc(-c2cccnc2)cc2c1-n1cnnc1CC2 |  |  | 94 | > 10 | > 10 | 
Fc1cc(-c2cccnc2)cc2c1-n1c(nnc1-c1ccccc1)CC2 | > 10 | > 10 |  | > 10 | > 10 | 
